TDP2 inh = blocks human TDP2 phosphodiesterase activity | O95551 | recombinant TDP2, T5PNP hydrolysis, p-nitrophenol absorbance 415 nm | inhibition, % at 12.8 µM | 370,000 compounds, 0.34% hits | AID 720702;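 active = inhibition above the mean of all tested compounds plus 3 SD, set per campaign, cut at about 25% in these data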;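 note: 0% = DMSO with enzyme and 100% = buffer with substrate but no TDP2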
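Test system: human TDP2 enzyme; Input: 120 nM TDP2 per well; Buffer or medium: Mg2+-containing Tris-HCl buffer, pH 7.5; Reagent: 5 mM T5PNP; Dosing: 12.8 µM single point, 1% DMSO; Incubation: reaction 2 h, 37 °C; Detection: p-Nitrophenol epi absorbance; Read-out: % inhibition relative to enzyme-containing and enzyme-free wells; Replicates: single well per compound.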
SIAE inh = human SIAE inhibition, primary screen | SIAE FP-Rh probe binding, fluorescence polarization | inhibition, % at 9.66 µM | 370,000 compounds, 0.69% hits;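 active = inhibition above a cutoff: mean of compounds within the control limits plus 3 SD of those, cut at about 17% in these data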;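 note: 0% = plate median of compound wells and 100% = probe without SIAE protein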
Target sequence (Q9HAT2 whole entry, looked up): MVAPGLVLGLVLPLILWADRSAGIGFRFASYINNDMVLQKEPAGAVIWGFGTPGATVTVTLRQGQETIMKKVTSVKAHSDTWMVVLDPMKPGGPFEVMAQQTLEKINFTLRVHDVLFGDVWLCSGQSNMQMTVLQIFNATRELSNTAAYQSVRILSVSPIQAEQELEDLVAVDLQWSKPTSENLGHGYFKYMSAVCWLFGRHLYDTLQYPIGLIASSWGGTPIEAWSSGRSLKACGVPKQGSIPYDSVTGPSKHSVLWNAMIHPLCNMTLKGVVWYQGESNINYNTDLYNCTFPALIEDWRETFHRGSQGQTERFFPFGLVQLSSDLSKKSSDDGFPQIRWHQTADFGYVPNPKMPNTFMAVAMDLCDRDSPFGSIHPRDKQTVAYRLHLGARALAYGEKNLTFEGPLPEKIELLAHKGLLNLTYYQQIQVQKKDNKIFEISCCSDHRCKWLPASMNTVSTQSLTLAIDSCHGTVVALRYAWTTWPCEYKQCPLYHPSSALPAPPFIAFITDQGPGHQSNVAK
Apaf-1 inh = human Apaf-1 inhibition. reconstituted apoptosome caspase-3 activity, DEVD-Rh110 fluorescence. 330,000 compounds, 0.71% hits. O14727. inhibition, % at 20 µM; active = inhibition of at least 40% at 20 µM;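 note: plate controls were DMSO wells for no effect and DEVD-CHO caspase inhibitor wells for full effect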
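detection = Rh110 fluorescence intensity | test system = biochemical Apaf-1 apoptosome reconstitution | also added = cytochrome c and DEVD-Rh110 substrate | schedule = 30 min plus 50 min, RT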
TCR CD3 inh = blocks the human TCR-CD3 interaction | AID 651800 | inhibition, % at 9.4 µM | TAMRA-labeled TCR probe fluorescence, biochemical | 360,000 compounds, 0.37% hits; in the data active = inhibition above about 19%;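 note: recombinant mutant TCR 2C K166C tagged with TAMRA read by polarization; 0% = receptor in buffer alone and 100% = receptor with positive control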
PAD4 inh = inhibitors of human PAD4. Q9UM07. recombinant PAD4, RCA probe fluorescence polarization. inhibition, % at 6.36 µM. 330,000 compounds, 0.41% hits. AID 485272;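 active = percent inhibition above a cutoff equal to the mean of all tested compounds plus 3 SD, cut at about 15% in these data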;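 note: 0% = PAD4 with RCA probe and DMSO and 100% = probe without PAD4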
GSTO1 counter = counter-screen for RBBP9 inhibitors: inhibitors of human GSTO1; 300,000 compounds, 1.1% hits; inhibition, % at 5.96 µM; AID 1974; recombinant GSTO1, activity-based probe fluorescence polarization; P78417;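 active = inhibition above the campaign mean inhibition plus 3 SD, cut at about 35% in these data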;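 note: 0% = GSTO1-1 with DMSO and 100% = wells lacking GSTO1-1 enzyme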
Target sequence (P78417 whole entry, looked up): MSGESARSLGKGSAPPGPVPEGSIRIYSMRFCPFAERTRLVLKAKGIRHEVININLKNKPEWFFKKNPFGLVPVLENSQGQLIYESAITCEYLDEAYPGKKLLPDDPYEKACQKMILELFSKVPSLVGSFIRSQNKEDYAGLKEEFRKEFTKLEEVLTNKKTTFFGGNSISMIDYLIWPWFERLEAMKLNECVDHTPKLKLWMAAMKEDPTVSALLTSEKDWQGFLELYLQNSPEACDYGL
Apaf-1 inh conf2 = Apaf-1 inhibition, single-dose confirmed. shares compounds with Apaf-1 inh. reconstituted apoptosome, caspase-3 DEVD-Rh110 fluorescence. inhibition, % at 20 µM. 1,800 compounds, 25% hits;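 active = mean inhibition of at least 40% at 20 µM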;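 note: plate controls were DMSO wells for no effect and DEVD-CHO caspase inhibitor control wells for full effect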
Rh110 interf inh = Rh110 signal interference in Apaf-1 inhibitor counter-screen; shares compounds with Apaf-1 inh; Rh110 fluorescence interference, quenched caspase reaction; activation (fluorescence interference), % at 20 µM; 1,800 tested, under 10 active; AID 504615;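 active = signal rise of 40% or more at 20 µM, treated as a fluorescence artifact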
Fluor interf inh = Apaf-1 inhibitor counter-screen fluorescence artifact. shares compounds with Apaf-1 inh. fluorescence interference counterscreen, Apaf-1 assay format. IC50, µM. 460 tested, under 10 active; call rule not given here
Active calls of the source: *; nt = no result given. Most compounds without a hit are left out; they make up all but 2.4% or so of the library.

SMILES	TDP2 inh	SIAE inh	Apaf-1 inh	TCR CD3 inh	PAD4 inh	GSTO1 counter	Apaf-1 inh conf2	Rh110 interf inh	others
CCOc1ccc(CCN2C(=O)C(=O)N([C@@H](CC(C)C)CN3CCC[C@H]3CN3C(=O)C(=O)NC[C@@H]3CC(C)C)C[C@@H]2CC(C)C)cc1	1.9	-0.6	nt	3.4	nt	nt	nt	nt
N#Cc1nccnc1N1CCN(C(=O)Nc2ccccc2)CC1	15.5	-4.4	-5.9	1.6	0.5	-3.0	nt	nt
Cc1ccc(NC(=S)NCC2CCN(C(C)c3ccccc3)C2)cc1C (stereo not drawn)	-0.3	8.4	-15.3	6.4	-4.3	5.0	nt	nt
CCOc1cc(/C=C/c2nc3cc(C)c(C)cc3s2)ccc1OCC(=O)N1CCOCC1	8.1	-9.7	45.4*	2.0	1.2	-15.6	16.7	-15.0
O=C(CCc1nc2ccccc2c(=O)[nH]1)Nc1cccc(S(=O)(=O)N2CCCCC2)c1	5.1	-3.9	3.9	7.6	-3.1	2.8	nt	nt
Cc1ccc2c(c1)-c1c(ssc1=S)C(C)(C)N2C(=O)c1ccco1	4.5	10.2	7.5	-1.7	4.2	9.3	nt	nt
C#CCOCCOCCOCCNc1nc(N2CCN(C(=O)[C@H]([C@@H](C)CC)n3cc([C@@H](N)Cc4ccc(O)cc4)nn3)CC2)nc(N2CCN(C(=O)[C@H](Cc3cc4ccccc4[nH]3)n3cc([C@@H](N)CC(C)C)nn3)CC2)n1	nt	nt	63.0*	nt	-3.4	-7.0	30.4	-3.5
CC[C@H](C)[C@@H]1NC(=O)[C@H]([C@@H](C)CC)NC(=O)[C@@H](CC(C)C)NC(=O)[C@H](Cc2ccccc2)NC(=O)[C@H](Cc2ccccc2)NC(=O)[C@@H]2CCCN2C(=O)[C@@H]2CCCN2C(=O)[C@H](C(C)C)NC(=O)[C@H](CC(C)C)NC1=O	10.3	13.2	53.7*	1.1	-3.3	nt	18.6	9.5
CCOc1ccccc1N1CCN(C(=O)C2c3ccccc3Oc3ccccc32)CC1	-9.6	5.1	40.9*	-4.1	-0.8	4.6	40.2*	7.3	Fluor interf inh=>100
COC(=O)C1=C(C)N(Cc2ccccc2)C(=NCc2cc(OC)c(OC)c(OC)c2)N[C@H]1CCc1ccccc1	-5.0	7.0	48.2*	5.8	1.5	nt	14.3	5.0
c1ccc2c(c1)CC/C2=N/Nc1nc2ccccc2[nH]1	5.8	12.8	57.1*	6.2	-0.9	6.1	12.0	4.0
O=C(Nc1ccncc1)c1cc(-c2cccc(Br)c2)nc2ccccc12	-9.7	-56.0	47.2*	2.4	-0.4	-16.8	18.5	8.4
O=C(Nc1ccc(OC(F)(F)F)cc1)C1CC(=O)N(Cc2ccco2)C1 (stereo not drawn)	-0.7	8.0	2.1	2.8	-4.1	nt	nt	nt
CCCCn1c(N)c(N(CC(C)C)C(=O)c2cc(Br)c(Br)s2)c(=O)[nH]c1=O	-3.6	1.8	nt	-6.1	nt	nt	nt	nt
Cn1c(=O)c2c(nc(CN3CCc4ccccc4C3)n2Cc2cccc(Cl)c2)n(C)c1=O	4.3	2.5	51.4*	-0.5	-2.1	-0.3	19.8	2.0
O=C(CCN1C(=O)/C(=C/C=C/c2ccccc2)SC1=S)Nc1nc2ccccc2s1	-8.3	-4.2	-8.2	-0.8	0.9	-2.4	nt	nt
COc1ccc(CNc2ccc3cn[nH]c3c2)c(OC)c1OC	19.1	9.4	46.2*	-1.9	-8.6	32.7	39.1	-1.8
N#Cc1ccsc1NC(=O)c1ccc(Cl)c([N+](=O)[O-])c1	1.8	-2.5	47.9*	-3.3	-7.9	11.7	6.3	-3.5
COc1ccc(SC[C@H](C)CN2CC[C@H](NC(=O)OCc3ccccc3)CCC2=O)cc1	-4.7	1.9	70.3*	-7.2	-3.9	nt	20.4	-0.9
CN(C)CCOc1ccc(C(C)(C)c2ccccc2)cc1	12.5	3.2	-10.9	2.0	4.0	-2.1	nt	nt
COC(=O)c1ccc(/C=N/NC(=O)CCSc2nc3ccccc3s2)cc1	5.2	-4.1	6.3	0.6	-2.4	2.8	nt	nt
Cc1c(NC(=O)CN2CCN(c3ccccc3)CC2)c(=O)n(-c2ccccc2)n1C	0.7	-3.1	-6.6	-1.0	0.2	3.8	nt	nt
COc1ccc(C2C(C#N)=C(N)Oc3cc4c(cc32)OCO4)cc1 (stereo not drawn)	-1.8	4.5	-12.4	5.0	1.2	2.8	nt	nt
NS(=O)(=O)c1ccc(CNC(=S)Nc2ccc(F)c(Cl)c2)cc1	5.4	-0.7	-3.2	-6.9	-2.4	-5.4	nt	nt
CCc1nc2ccc(C(=O)Nc3cccc(NS(C)(=O)=O)c3)cn2c1N(C)Cc1nccn1C	-6.8	4.3	nt	-4.1	nt	nt	nt	nt
SMILES	TDP2 inh	SIAE inh	Apaf-1 inh	TCR CD3 inh	PAD4 inh	GSTO1 counter	Apaf-1 inh conf2	Rh110 interf inh	others
Cc1ccc(-c2cc[n+](Cc3ccccc3)cc2)cc1	-23.7	-3.5	-0.1	-0.7	-1.8	2.9	nt	nt
COC(=O)C1=C(C)N(Cc2ccccc2C(F)(F)F)C(=NCc2cc(OC)c(OC)c(OC)c2)NC1CCc1ccccc1 (stereo not drawn)	-5.7	2.1	nt	-0.3	nt	nt	nt	nt
CCOc1cc(CNc2ccc3cn[nH]c3c2)ccc1OC	29.9*	0.6	85.5*	-11.1	-7.6	17.9	49.3*	-2.1	Fluor interf inh=>100
CC(C)C(C(=O)O)N1C(=O)/C(=C/C=C/c2ccco2)SC1=S (stereo not drawn)	nt	nt	45.7*	nt	-5.2	25.3	48.4*	6.0	Fluor interf inh=>100
CN(C)CCCN(C(=O)CCc1ccccc1)c1nc2ccc(Cl)cc2s1	-2.8	5.2	44.4*	-4.9	-5.5	0.9	12.3	10.3
COc1ccc(NC2CC(=O)N(c3ccccc3)C2=O)cc1 (stereo not drawn)	-1.4	0.8	-10.8	-10.0	4.9	-1.2	nt	nt
COC(=O)c1cc(S(=O)(=O)N2CCOCC2)c(Cl)cc1N1CCOCC1	4.5	-4.3	-19.0	0.9	-3.7	2.2	nt	nt
CC(C)C[C@@H](CNCC(=O)[C@H](CC(C)C)NC(=O)c1[nH]cnc1C(=O)N[C@@H](C)CN)NC(=O)c1nc[nH]c1C(=O)N[C@@H](CC(C)C)C(=O)O	1.9	4.6	nt	-1.1	nt	nt	nt	nt
C[C@@H]1[C@H]2[C@@H]3CC[C@@H](C3)[C@H]2CN[C@H]1c1cn(Cc2ccccc2)c2ccccc12	-3.5	4.5	61.6*	-0.2	3.3	nt	15.2	12.9
O=C(NCCSc1ccc(Cl)cc1)c1ccco1	-1.3	7.5	6.6	2.6	-4.1	1.4	nt	nt
CC(=O)c1cccc(CN2CCCC(CCC(=O)NCc3ccc(F)c(F)c3)C2)c1 (stereo not drawn)	9.1	4.1	-3.5	-0.4	-1.2	3.6	nt	nt
CC(=O)N(C)C1=C(O)c2ccccc2C(=O)C1=O	5.4	12.2	40.4*	-3.5	-19.9	4.2	16.5	13.9
O=C(COC(=O)c1ccccc1)NCC1CCCO1 (stereo not drawn)	13.6	2.9	56.5*	0.9	-5.0	1.1	5.4	1.1

Bioassay records: PubChem BioAssay, several laboratories
